Data on 21 molecules can be found in ChEMBL document CHEMBL1143174, “Pharmacomodulation on the 3-acetylursolic acid skeleton: Design, synthesis, and biological evaluation of novel N-{3-[4-(3-aminopropyl)piperazinyl]propyl}-3-O-acetylursolamide derivatives as antimalarial agents” (Bioorg Med Chem, 2008).

What is called pIC50 is the negative decadic logarithm of the IC50, by convention in mol/L. As usually defined, the inhibition is how much of the control response was suppressed. A lower inhibition goes with little suppression.

Assay [1] concerns Plasmodium falciparum. Nature of the assay: Antimalarial activity against chloroquine-resistant Plasmodium falciparum FcB1 after 24 hrs. The format is functional, organism-based. The settings on record: FcB1, 24 h. An outline of the steps:
(§1)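 Asynchronous P. falciparum cultures in human erythrocytes (1% parasitemia, 1% final hematocrit) exposed to serially diluted compounds (DMSO stock, final DMSO ≤0.1%) for 24 h at 37 °C, then 0.5 µCi [3H]hypoxanthine per well added for a further 24 h. Growth inhibition from incorporated radioactivity versus drug-free control on the same plate; IC50 from concentration-response curve, means ± standard deviations of several independent experiments.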

The target in assay [2] is T1, Histidine-rich protein PFHRP-II (Plasmodium falciparum) (UniProt P05227).
T1 sequence (whole entry): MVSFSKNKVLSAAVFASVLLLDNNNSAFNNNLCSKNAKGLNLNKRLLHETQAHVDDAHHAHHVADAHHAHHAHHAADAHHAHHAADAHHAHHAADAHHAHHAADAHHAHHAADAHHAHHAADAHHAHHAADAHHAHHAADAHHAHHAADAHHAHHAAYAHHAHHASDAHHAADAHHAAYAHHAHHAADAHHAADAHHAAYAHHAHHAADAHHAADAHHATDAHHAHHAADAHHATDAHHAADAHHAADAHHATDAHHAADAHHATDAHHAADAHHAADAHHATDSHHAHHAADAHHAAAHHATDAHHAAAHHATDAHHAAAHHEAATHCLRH
The assay can be described thus: Inhibition of beta-hematin formation at 5 mM. The format is functional.

Assay [3] deals with T2, Histidine-rich protein PFHRP-II (Plasmodium falciparum, UniProt P05227).
T2 sequence (P05227 whole entry): T1 sequence (whole entry)
The assay can be described thus: Inhibition of beta-hematin formation. The format is functional.

In assay [4] the target is T1, Histidine-rich protein PFHRP-II (Plasmodium falciparum). Nature of the assay: Relative chloroquine IC50 for beta-hematin formation. The format is functional.
The subject of assay [5] is Plasmodium falciparum. The assay can be described thus: Antimalarial activity against chloroquine-sensitive Plasmodium falciparum Thai after 24 hrs. The format is functional, organism-based. An outline of the steps: as §1
Another assay relates to MRC5. Nature of the assay: Cytotoxicity against human MRC5 cells. The format is cell-based.
Assay [6] in a line: Selectivity index, IC50 for MRC5 cells to IC50 for chloroquine-resistant Plasmodium falciparum FcB1. The format is functional. An outline of the steps:
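Ratio of IC50 on MRC-5 human diploid embryonic lung cells to IC50 on FcB1 parasites, the latter from the 24 h drug plus 24 h [3H]hypoxanthine incorporation assay.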

Assay [7] is described as follows: Resistance index, IC50 for chloroquine-resistant Plasmodium falciparum FcB1 to chloroquine-sensitive Plasmodium falciparum Thai. The format is functional. An outline of the steps:
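Ratio of IC50 values between the sensitive Thai and resistant FcB1 strains, each from the [3H]hypoxanthine incorporation assay (24 h drug exposure then 24 h label, asynchronous cultures, 1% parasitemia, 1% hematocrit).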

Assay [8] deals with T1, Histidine-rich protein PFHRP-II (Plasmodium falciparum). Nature of the assay: Inhibition of beta-hematin formation at 4.2 mM. The format is functional.
Assay [9] shares this target. Nature of the assay: Inhibition of beta-hematin formation at 8.4. The format is functional. As to conditions: concentration not given here.
Assay [10] shares this target. Nature of the assay: Inhibition of beta-hematin formation at 10 mM. The format is functional.
Assay [11] shares this target. Nature of the assay: Inhibition of beta-hematin formation at 1 to 20 mM. The format is functional.
Assay [12] has the same target. The assay can be described thus: Inhibition of beta-hematin formation at 5.7 mM. The format is functional.
The target is the same in assay [13]. The assay can be described thus: Inhibition of beta-hematin formation at 11.4 mM. The format is functional.

pIC50: −log10 of the molar value. Some results are limits rather than exact numbers.

As for `C[C@H]1[C@H](C)CC[C@]2(C(=O)O)CC[C@]3(C)C(=CC[C@@H]4[C@@]5(C)CC[C@H](O)C(C)(C)[C@@H]5CC[C@]43C)[C@H]12` [URSOLIC ACID], the negative-log IC50 (pIC50) is 4.28 in the assay on Plasmodium falciparum [1] and less than 1.70 in [3]. The same molecule registered an inhibition in assay [2] of 17.9%. The Ratio IC50 in assay [4] was greater than 3.4.
Turning to `CCCCCCCN(CCCCCCC)CCCN1CCN(CCCNC(=O)[C@]23CC[C@@H](C)[C@H](C)[C@H]2C2=CC[C@@H]4[C@@]5(C)CC[C@H](OC(C)=O)C(C)(C)[C@@H]5CC[C@@]4(C)[C@]2(C)CC3)CC1`, the pIC50 in the assay with Plasmodium falciparum [1] was 4.38.
Consider `CC(=O)O[C@H]1CC[C@]2(C)[C@H]3CC=C4[C@@H]5[C@@H](C)[C@H](C)CC[C@]5(C(=O)NCCCN5CCN(CCCN(Cc6ccc(O)cc6)Cc6ccc(O)cc6)CC5)CC[C@@]4(C)[C@]3(C)CC[C@H]2C1(C)C`, for which the negative logarithm of the IC50 (pIC50) is 6.80 in the assay on Plasmodium falciparum [1], 6.46 with Plasmodium falciparum [5], 5.80 with MRC5 and 2.28 in assay [3]. Moreover, the Selectivity index in assay [6] turned out to be 9.7. Also, in assay [7], the Ratio was found to be 0.46. For the same molecule, the inhibition in assay [8] amounted to 39.6%; in [9] it was 82.2%. In addition, in [4], the Ratio IC50 is 0.89.
Take `CCN(CC)CCCC(C)Nc1ccnc2cc(Cl)ccc12` (stereo unspecified): the inhibition amounted to 36.9% in assay [2] and 97.4% in [10].
Turning to `CC(=O)O[C@H]1CC[C@]2(C)[C@H]3CC=C4[C@@H]5[C@@H](C)[C@H](C)CC[C@]5(C(=O)NCCCN5CCN(CCCNCc6ccc(O)cc6)CC5)CC[C@@]4(C)[C@]3(C)CC[C@H]2C1(C)C`, the pIC50 is 7.10 with Plasmodium falciparum [1], 6.74 in the assay on Plasmodium falciparum [5] and 5.68 with MRC5. Further, in assay [6], the Selectivity index amounted to 27. In assay [7], the Ratio was 0.43.
Regarding `CCCN(CCC)CCCN1CCN(CCCNC(=O)[C@]23CC[C@@H](C)[C@H](C)[C@H]2C2=CC[C@@H]4[C@@]5(C)CC[C@H](OC(C)=O)C(C)(C)[C@@H]5CC[C@@]4(C)[C@]2(C)CC3)CC1`, the pIC50 with Plasmodium falciparum [1] was 6.10; in the assay on Plasmodium falciparum [5] it was 6.00; with MRC5, 5.71. The Selectivity index in assay [6] worked out at 2.5. Moreover, the Ratio in assay [7] worked out at 0.79.
Regarding `CC(=O)O[C@H]1CC[C@]2(C)[C@H]3CC=C4[C@@H]5[C@@H](C)[C@H](C)CC[C@]5(C(=O)NCCCN5CCN(CCCNCc6ccc([N+](=O)[O-])cc6)CC5)CC[C@@]4(C)[C@]3(C)CC[C@H]2C1(C)C`, the pIC50 with Plasmodium falciparum [1] is 5.98; in the assay on Plasmodium falciparum [5] it was 6.01; in the assay with MRC5, 5.27. This molecule also had a Selectivity index in assay [6] of 5.2. In assay [7], the Ratio worked out at 1.06.
`CC(=O)O[C@H]1CC[C@]2(C)[C@H]3CC=C4[C@@H]5[C@@H](C)[C@H](C)CC[C@]5(C(=O)NCCCN5CCN(CCCN(CC6CC6)CC6CC6)CC5)CC[C@@]4(C)[C@]3(C)CC[C@H]2C1(C)C`: the pIC50 is 6.31 in the assay on Plasmodium falciparum [1], 6.02 with Plasmodium falciparum [5] and 5.60 with MRC5. Further, the Selectivity index in assay [6] was 5.1. In addition, the Ratio in assay [7] is 0.51.
With `C[C@H]1[C@H](C)CC[C@]2(C(=O)NCCCN3CCN(CCCN)CC3)CC[C@]3(C)C(=CC[C@@H]4[C@@]5(C)CC[C@H](O)C(C)(C)[C@@H]5CC[C@]43C)[C@H]12`, the negative-log IC50 (pIC50) in the assay with Plasmodium falciparum [1] was 6.49.
As to `COc1ccc(CN(CCCN2CCN(CCCNC(=O)[C@]34CC[C@@H](C)[C@H](C)[C@H]3C3=CC[C@@H]5[C@@]6(C)CC[C@H](OC(C)=O)C(C)(C)[C@@H]6CC[C@@]5(C)[C@]3(C)CC4)CC2)Cc2ccc(OC)cc2)cc1`, the negative-log IC50 (pIC50) with Plasmodium falciparum [1] is 5.19.
In the assay on Plasmodium falciparum [1], `CC(=O)O[C@H]1CC[C@]2(C)[C@H]3CC=C4[C@@H]5[C@@H](C)[C@H](C)CC[C@]5(C(=O)NCCCN5CCN(CCCN(Cc6ccc(Br)cc6)Cc6ccc(Br)cc6)CC5)CC[C@@]4(C)[C@]3(C)CC[C@H]2C1(C)C` showed a pIC50 of less than 4.00.
The same measure, in the same setting: the value for `CC(=O)O[C@H]1CC[C@]2(C)[C@H]3CC=C4[C@@H]5[C@@H](C)[C@H](C)CC[C@]5(C(=O)NCCCN5CCN(CCCN(CCCc6ccccc6)CCCc6ccccc6)CC5)CC[C@@]4(C)[C@]3(C)CC[C@H]2C1(C)C` was 5.09.
On the same count and under the same terms, the value for `CC(=O)O[C@H]1CC[C@]2(C)[C@H]3CC=C4[C@@H]5[C@@H](C)[C@H](C)CC[C@]5(C(=O)NCCCN5CCN(CCCN(Cc6ccc(F)cc6)Cc6ccc(F)cc6)CC5)CC[C@@]4(C)[C@]3(C)CC[C@H]2C1(C)C` was 4.69.
Take `CC(=O)O[C@H]1CC[C@]2(C)[C@H]3CC=C4[C@@H]5[C@@H](C)[C@H](C)CC[C@]5(C(=O)O)CC[C@@]4(C)[C@]3(C)CC[C@H]2C1(C)C` [O-ACETYLURSOLIC ACID]: in the assay with Plasmodium falciparum [1], the negative-log IC50 (pIC50) was 4.60. The molecule also displayed an inhibition in [11] of 0%.
As to `CCCCN(CCCC)CCCN1CCN(CCCNC(=O)[C@]23CC[C@@H](C)[C@H](C)[C@H]2C2=CC[C@@H]4[C@@]5(C)CC[C@H](OC(C)=O)C(C)(C)[C@@H]5CC[C@@]4(C)[C@]2(C)CC3)CC1`, in the assay with Plasmodium falciparum [1], the pIC50 is 6.00.
The same measure, in the same setting: the figure for `CC(=O)O[C@H]1CC[C@]2(C)[C@H]3CC=C4[C@@H]5[C@@H](C)[C@H](C)CC[C@]5(C(=O)NCCCN5CCN(CCCN(Cc6ccccc6)Cc6ccccc6)CC5)CC[C@@]4(C)[C@]3(C)CC[C@H]2C1(C)C` is 4.68.
For `CC(=O)O[C@H]1CC[C@]2(C)[C@H]3CC=C4[C@@H]5[C@@H](C)[C@H](C)CC[C@]5(C(=O)NCCCN5CCN(CCCN)CC5)CC[C@@]4(C)[C@]3(C)CC[C@H]2C1(C)C`, the pIC50 is 6.77 in the assay with Plasmodium falciparum [1], 6.34 in the assay on Plasmodium falciparum [5], 5.79 with MRC5 and less than 1.70 in [3]. Also, the Selectivity index in assay [6] turned out to be 9.6. Moreover, the Ratio in assay [7] is 0.37. Moreover, the inhibition in assay [2] is 12.9%; in assay [10], 24.6%. In assay [4], the Ratio IC50 is greater than 3.4.
In turn, `CC(=O)O[C@H]1CC[C@]2(C)[C@H]3CC=C4[C@@H]5[C@@H](C)[C@H](C)CC[C@]5(C(=O)NCCCN5CCN(CCCN(CC(C)C)CC(C)C)CC5)CC[C@@]4(C)[C@]3(C)CC[C@H]2C1(C)C` showed a negative-log IC50 (pIC50) in the assay with Plasmodium falciparum [1] of 4.73.
Still for that read-out and setting: the figure for `CC(=O)O[C@H]1CC[C@]2(C)[C@H]3CC=C4[C@@H]5[C@@H](C)[C@H](C)CC[C@]5(C(=O)NCCCN5CCN(CCCN(Cc6ccc(Cl)cc6)Cc6ccc(Cl)cc6)CC5)CC[C@@]4(C)[C@]3(C)CC[C@H]2C1(C)C` is 4.34; for `CC(=O)O[C@H]1CC[C@]2(C)[C@H]3CC=C4[C@@H]5[C@@H](C)[C@H](C)CC[C@]5(C(=O)NCCCN5CCN(CCCN(CC6CCCCC6)CC6CCCCC6)CC5)CC[C@@]4(C)[C@]3(C)CC[C@H]2C1(C)C` it is less than 4.00.
`CC(=O)O[C@H]1CC[C@]2(C)[C@H]3CC=C4[C@@H]5[C@@H](C)[C@H](C)CC[C@]5(C(=O)NCCCN5CCN(CCCN(Cc6ccc([N+](=O)[O-])cc6)Cc6ccc([N+](=O)[O-])cc6)CC5)CC[C@@]4(C)[C@]3(C)CC[C@H]2C1(C)C`: the negative-log IC50 (pIC50) is 5.45 with Plasmodium falciparum [1], 5.52 with Plasmodium falciparum [5], 4.74 in the assay with MRC5 and less than 1.70 in assay [3]. In [6], this molecule yielded a Selectivity index of 5.1. For the same molecule, in assay [7], the Ratio came out at 1.17. Moreover, the values for the inhibition in assay [12] and in assay [13] were 3.6% and 18.6%, respectively. In assay [4], the Ratio IC50 is greater than 3.4.
